Rows were chosen to be rich in hits. Some 8.4% of all compounds tested hit in one or more screens of this group.
tolC growth inh – growth inhibitors of E. coli BW25113 tolC mutant | OD615 | growth inhibition, % at 10 µM (by protocol) | 2.2% of 65,000 active;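 active = growth inhibition at or above a cutoff equal to the mean over every tested compound plus 3 SD, cut at about 60% in these data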;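 note: growth measured after 20 h incubation at 37 °C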
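signal = optical density read at 615 nm | test system = E. coli ΔtolC::kan strain BW25113 | timing = 20 h compound exposure of bacteria at 37 °C | buffer or medium = LB medium plus 50 µg/mL kanamycin | compound dosing = 10 µM final, single dose | evaluation = % inhibition of E. coli growth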
Cav32 inh – inhibitors of human Cav3.2 T-type calcium channel | 4% of 100,000 active | B-score at 10 µM | O95180 | Cav3.2-expressing cells, Fluo-4 calcium fluorescence FDSS; hits give low values;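 active = single-dose well whose peak fluorescence ratio is a statistical outlier from its plate by either plate-standardised score or position-corrected B-score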
Target sequence (O95180 whole entry, looked up): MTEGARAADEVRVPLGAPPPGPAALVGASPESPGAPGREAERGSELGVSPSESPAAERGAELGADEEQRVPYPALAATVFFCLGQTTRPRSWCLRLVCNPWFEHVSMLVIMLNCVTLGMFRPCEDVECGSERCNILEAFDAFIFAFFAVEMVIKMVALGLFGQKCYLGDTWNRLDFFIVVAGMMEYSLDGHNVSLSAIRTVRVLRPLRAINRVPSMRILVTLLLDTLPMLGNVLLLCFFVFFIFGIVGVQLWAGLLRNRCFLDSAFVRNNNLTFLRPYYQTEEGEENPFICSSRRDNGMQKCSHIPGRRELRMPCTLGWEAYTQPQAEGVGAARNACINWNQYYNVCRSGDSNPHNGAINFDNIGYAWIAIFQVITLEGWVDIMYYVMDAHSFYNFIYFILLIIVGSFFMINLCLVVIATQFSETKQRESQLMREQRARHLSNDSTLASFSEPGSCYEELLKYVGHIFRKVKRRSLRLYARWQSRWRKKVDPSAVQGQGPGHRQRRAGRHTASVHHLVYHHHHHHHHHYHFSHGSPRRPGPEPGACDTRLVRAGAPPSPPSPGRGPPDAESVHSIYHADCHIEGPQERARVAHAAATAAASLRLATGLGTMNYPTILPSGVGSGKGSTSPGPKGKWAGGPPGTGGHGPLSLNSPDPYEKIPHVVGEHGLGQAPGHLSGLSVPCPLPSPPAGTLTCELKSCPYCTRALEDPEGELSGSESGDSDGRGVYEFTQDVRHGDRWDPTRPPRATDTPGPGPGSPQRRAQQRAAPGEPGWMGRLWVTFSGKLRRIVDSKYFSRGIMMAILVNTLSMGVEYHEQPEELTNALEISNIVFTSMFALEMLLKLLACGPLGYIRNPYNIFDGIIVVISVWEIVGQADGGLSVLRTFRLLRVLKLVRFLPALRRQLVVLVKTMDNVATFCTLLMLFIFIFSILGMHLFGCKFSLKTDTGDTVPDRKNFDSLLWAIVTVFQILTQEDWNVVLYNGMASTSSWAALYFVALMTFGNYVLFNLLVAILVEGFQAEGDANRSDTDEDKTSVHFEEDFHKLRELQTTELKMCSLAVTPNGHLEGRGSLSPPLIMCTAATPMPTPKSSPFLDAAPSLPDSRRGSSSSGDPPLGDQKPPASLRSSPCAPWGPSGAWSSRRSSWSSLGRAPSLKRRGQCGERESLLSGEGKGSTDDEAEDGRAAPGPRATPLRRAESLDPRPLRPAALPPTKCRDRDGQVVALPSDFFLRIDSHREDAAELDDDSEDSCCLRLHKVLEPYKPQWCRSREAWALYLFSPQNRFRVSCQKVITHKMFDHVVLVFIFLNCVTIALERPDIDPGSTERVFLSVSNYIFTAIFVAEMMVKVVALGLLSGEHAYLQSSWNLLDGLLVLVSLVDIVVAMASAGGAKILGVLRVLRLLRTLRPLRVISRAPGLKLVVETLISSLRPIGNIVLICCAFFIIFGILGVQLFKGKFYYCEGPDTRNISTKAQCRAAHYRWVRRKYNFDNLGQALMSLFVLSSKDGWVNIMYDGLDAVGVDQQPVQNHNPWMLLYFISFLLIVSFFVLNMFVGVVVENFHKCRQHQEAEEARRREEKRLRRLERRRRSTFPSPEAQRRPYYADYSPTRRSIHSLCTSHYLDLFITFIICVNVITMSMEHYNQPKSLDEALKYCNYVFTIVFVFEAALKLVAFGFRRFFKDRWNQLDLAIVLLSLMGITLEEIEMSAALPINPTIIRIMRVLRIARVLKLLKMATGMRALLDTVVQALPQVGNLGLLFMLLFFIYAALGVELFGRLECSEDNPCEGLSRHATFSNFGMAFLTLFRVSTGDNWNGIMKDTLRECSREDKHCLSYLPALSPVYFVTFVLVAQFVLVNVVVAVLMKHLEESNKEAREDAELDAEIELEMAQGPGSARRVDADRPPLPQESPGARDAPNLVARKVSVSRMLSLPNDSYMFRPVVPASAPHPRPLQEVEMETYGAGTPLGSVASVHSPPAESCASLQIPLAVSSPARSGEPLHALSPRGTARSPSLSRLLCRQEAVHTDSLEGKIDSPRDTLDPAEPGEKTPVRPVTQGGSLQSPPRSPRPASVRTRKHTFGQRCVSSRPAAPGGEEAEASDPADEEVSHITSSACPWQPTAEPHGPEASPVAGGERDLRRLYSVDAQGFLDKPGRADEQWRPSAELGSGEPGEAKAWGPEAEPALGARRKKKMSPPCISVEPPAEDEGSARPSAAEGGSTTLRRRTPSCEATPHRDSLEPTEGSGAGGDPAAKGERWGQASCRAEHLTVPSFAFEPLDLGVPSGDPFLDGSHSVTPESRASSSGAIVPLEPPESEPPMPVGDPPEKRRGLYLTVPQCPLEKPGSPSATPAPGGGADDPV
Ecoli WT expand – E. coli BW25113 growth inhibition, expanded screen; OD600 absorbance; growth inhibition, % at 100 µM; 0.15% of 98,000 active; AID 710;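 active = growth inhibition above about 50% at one test dose, limit read from the data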;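 note: growth measured after 20 h incubation at 37 °C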
PostGolgi yeast – growth inhibition of a yeast mutant, post-Golgi transport screen | post-Golgi transport phenotypic cell assay | inhibition, % at 10 µM | 0.9% of 98,000 active | AID 739;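 note: yeast cells grown in 1536-well plates; yeast grown about 18 h at 30C before absorbance read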
PostGolgi ctrl – yeast control strain growth, post-Golgi counter-screen | 5% of 98,000 active | inhibition, % at 10 µM | efflux-deficient yeast background strain, growth absorbance A615, 16 h | AID 738
Hits are given with their value; 0 = inactive; - = not tested or not shown. Cut-off read from the data, not from the text of the source, unless noted: active = inhibition above about 30%; inactive = the rest.

SMILES | tolC growth inh | Cav32 inh | Ecoli WT expand | PostGolgi yeast | PostGolgi ctrl
CCn1c(O)c(C=Nc2ccc(N3CCOCC3)c(Br)c2)c(=O)n(CC)c1=S | - | - | 0 | 0 | 37
O=c1c2ccccc2nc(-c2ccc(-c3ccccc3)cc2)n1-c1ccncc1 | - | 0 | 0 | 100 | 86
COc1cccc(OC)c1C1=NCC(=O)Nc2c1oc1ccc(Br)cc21 | 0 | -4.2 | 0 | 0 | 0
ClC1=CCC2CN(CCN3CCCCC3)CC2C1 (centres undefined) | 0 | 0 | - | - | -
N=c1c2c(n(Cc3ccc(Cl)cc3Cl)c3c1CCC3)CCCC2 | 100 | - | 0 | 0 | 0
CN(C)c1ccc(CN2CC=C(c3ccc(F)cc3)CC2)cc1 | 0 | 0 | 0 | 0 | 0
CCN(CC)c1ccc(N=Cc2c(O)n(Cc3ccccc3)c(=O)[nH]c2=O)cc1 | - | -4.3 | 0 | 0 | 0
CCn1nc(-c2cccs2)nc2c(=O)n(C)c(=O)nc1-2 | 97 | - | 0 | 105 | 100
CC(c1ccccc1F)n1cc(C(=O)Nc2ccc3nc[nH]c3c2)nn1 (centres undefined) | 0 | 0 | 0 | 0 | 30
CCn1c(O)c(C=Nc2ccc(N3CCOCC3)cc2)c(=O)n(CC)c1=S | - | -4.5 | 0 | 0 | 0
O=c1c2ccccc2nc(-c2cccs2)n1-c1ccccc1 | - | 0 | 0 | 0 | 0
N=c1sc2c(n1Cc1ccccc1)CCCC2 | 0 | 0 | 0 | 0 | 0
CCC(C)C1N=C(c2ccccc2)c2cc(Cl)ccc2N(CC(=O)NCc2ccco2)C1=O (centres undefined) | - | 0 | 0 | 0 | 0
CCOC(=O)c1c(-n2c(C)cc(/C=C3/C(=O)NC(=O)N(CC)C3=O)c2C)sc2c1CCCC2 | - | -3.5 | - | - | -
Cc1ccccc1C1=NCC(=O)N(CC(=O)NCc2ccco2)c2sc3c(c21)CCCC3 | 61 | -7.2 | 0 | 0 | 0
CCOc1ccc(-n2c(O)c(C=Nc3ccc(N(CC)CC)cc3)c(=O)[nH]c2=O)cc1 | 0 | 0 | 0 | 0 | 0
CCN(CC)c1ccc(N=Cc2c(O)n(-c3ccccc3C)c(=O)[nH]c2=O)cc1 | 0 | 0 | 0 | 0 | 0
CN(C)CCN=Cc1c(O)n(-c2cccc3ccccc23)c(=O)[nH]c1=O | 0 | 0 | 0 | 0 | 0
CC12CN3CN(C1)CC(c1ccccc1)(C3)C2=O | - | 0 | - | - | -
Cc1cccnc1NC1=NCC(C)S1 (centres undefined) | 0 | 0 | 0 | 0 | 0
OC(COCc1ccc(Cl)cc1)CN1CC=C(c2ccccc2)CC1 (centres undefined) | 0 | -6.6 | 0 | 63 | 0

Assay outcomes: PubChem BioAssay, several laboratories
